Experimental data reported in ChEMBL document CHEMBL1149197, “Design and synthesis of beta-amino-alpha-hydroxy amide derivatives as inhibitors of MetAP2 and HUVEC growth” (Bioorg Med Chem Lett, 2004).
Values after ≈ are worked out from the molar mass of the structure shown.

Key:
Type in all cases: functional
HUVEC [1] = experiment: Anti-proliferative activity against human umbilical vein endothelial cells (HUVECs)
Method in brief: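 HUVECs seeded at 1500 cells/well and cultured 24 h at 37 °C, then exposed to a dose-response series of compound for 24 h. Proliferation was read as ³H-thymidine incorporation by scintillation proximity assay. GI₅₀ was taken from plots of percent-of-control ³H-thymidine uptake versus compound concentration.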

HUVEC [2] = experiment: In vitro anti-proliferative activity against human umbilical vein endothelial cells at 5 uM.; details: for inhibition of growth at 5 µM: Homo sapiens, HUVEC, read-out: GI
Bos taurus = species on record: Bos taurus; experiment: Anti-proliferative activity against calf endothelial cells; details: endothelial cell

Row | SMILES | GI50 (HUVEC [1]; Homo sapiens, HUVEC) [µM] | inhibition of growth at 5 µM (HUVEC [2]) [%] | further results
1 | CCOc1ccc(/C=C/C(=O)Nc2ccc(NC(=O)[C@@H](O)[C@H](N)CCc3ccccc3)cc2)cc1 | 1.8 | > 98 | –
2 | CCSCC[C@@H](N)[C@H](O)C(=O)Nc1ccc(NC(=O)/C=C/c2cc(OC)c(OC)c(OC)c2)cc1 | – | 89 | –
3 | CCOc1ccc(/C=C/C(=O)Nc2ccc(NC(=O)C(O)C(N)CCSCC)cc2)cc1 (single isomer, unassigned) | – | 91 | –
4 | CCSCCC(N)C(O)C(=O)Nc1ccc(NC(=O)/C=C/c2ccc(OC)cc2)cc1 (single isomer, unassigned) | – | 43 | –
5 | COc1cc(/C=C/C(=O)NC2CCC(NC(=O)[C@@H](O)[C@H](N)CC3CCCCC3)CC2)cc(OC)c1OC (some centres not stated) | – | 52 | –
6 | CCOc1ccc(/C=C/C(=O)Nc2ccc(NC(=O)[C@@H](O)[C@H](N)CC3CCCCC3)cc2)cc1 | 1 | > 98 | –
7 | CCSCCC(N)C(O)C(=O)Nc1ccc(NC(=O)/C=C/c2ccccc2)cc1 (single isomer, unassigned) | – | 48 | –
8 | COc1cc(/C=C/C(=O)Nc2ccc(NC(=O)[C@@H](O)[C@H](N)CC3CCCCC3)cc2C)cc(OC)c1OC | 1.8 | > 98 | –
9 | COc1cc(/C=C/C(=O)O[C@@H]2CC[C@]3(CO3)[C@@H]([C@]3(C)O[C@H]3CCC=C(C)C)[C@@H]2OC)cc(OC)c1OC | – | – | IC50 (Bos taurus): 3e-05 ng/mL (≈ 5.81e-05 nM)
10 | COc1cc(/C=C/C(=O)Nc2ccc(NC(=O)[C@@H](O)[C@H](N)CCc3ccccc3)cc2)cc(OC)c1OC | 0.85 | > 98 | –
11 | CCSCC[C@@H](N)[C@H](O)C(=O)Nc1ccc(NC(=O)c2ccc(OC)cc2)cc1 (single isomer, unassigned) | – | 15 | –
12 | CCSCC[C@@H](N)[C@H](O)C(=O)Nc1ccccc1 | – | 0 | –
13 | COc1cc(NC(=O)[C@@H](O)[C@H](N)CC2CCCCC2)ccc1NC(=O)/C=C/c1cc(OC)c(OC)c(OC)c1 | 1.2 | > 98 | –
14 | COc1cc(/C=C/C(=O)Nc2ccc(NC(=O)[C@@H](O)[C@H](N)CCC3CCCCC3)cc2)cc(OC)c1OC | 0.8 | > 98 | –
15 | COc1cc(/C=C/C(=O)Nc2ccc(NC(=O)[C@@H](O)[C@H](N)CCc3ccccc3)c(C)c2)cc(OC)c1OC | 2.3 | 92 | –
16 | COc1cc(NC(=O)/C=C/c2cc(OC)c(OC)c(OC)c2)ccc1NC(=O)[C@@H](O)[C@H](N)CCc1ccccc1 | 0.7 | > 98 | –
17 | CCOc1ccc(CCC(=O)Nc2ccc(NC(=O)[C@@H](O)[C@H](N)CC3CCCCC3)cc2)cc1 | – | 42 | –
18 | COc1cc(/C=C/C(=O)NC2CCC(NC(=O)[C@@H](O)[C@H](N)CCc3ccccc3)CC2)cc(OC)c1OC (some centres not stated) | – | 46 | –
19 | COc1cc(/C=C/C(=O)Nc2ccc(NC(=O)[C@@H](O)[C@H](N)CC3CCCCC3)cc2)cc(OC)c1OC (stereo in doubt) | – | – | GI50 (HUVEC [1]): 2 µM; growth inhibition (GI) (HUVEC [2]): 96%
20 | COc1cc(/C=C/C(=O)Nc2ccc(NC(=O)[C@@H](O)[C@H](N)CC3CCCCC3)cc2)cc(OC)c1OC (stereo in doubt; 11) | – | > 98 | GI50 (HUVEC [1]): 0.67 µM
21 | CCSCC[C@@H](N)[C@H](O)C(=O)Nc1ccc(NC(=O)c2cc(OC)c(OC)c(OC)c2)cc1 (single isomer, unassigned) | – | 20 | –
22 | COc1cc(/C=C/C(=O)Nc2ccc(NC(=O)[C@@H](O)[C@H](N)Cc3ccccc3)cc2)cc(OC)c1OC | – | 93 | –
